Assay results as given in ChEMBL document CHEMBL1156614, “Discovery of imidazole vinyl pyrimidines as a novel class of kinase inhibitors which inhibit Tie-2 and are orally bioavailable” (Bioorg Med Chem Lett, 2008).

Legend:
[1] = target: T1, Angiopoietin-1 receptor (Homo sapiens, UniProt Q02763); experiment: Inhibition of recombinant Tie2 expressed in baculovirus-Sf21 system
Procedure, shortened: (§1)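 Kinase-domain fragments expressed in baculovirus/Sf21 cells. Crude lysates (ice-cold Triton lysis with protease inhibitors, cleared) were diluted 1:200 for Tie-2, 1:400 for KDR and 1:1000 for Flt-1. Reactions ran on synthetic peptide-coated plates in 100 mM Hepes pH 7.4 with 5 µM ATP, 10 mM MnCl2, 0.1 mM vanadate, 0.2 mM DTT and 2.5% final DMSO, at room temperature for 60 min (Tie-2) or 20 min (KDR, Flt-1).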

[2] = target: Vascular endothelial growth factor receptor 1 (Homo sapiens, UniProt P17948); experiment: Inhibition of recombinant Flt1 expressed in baculovirus-Sf21 system; procedure, shortened: as §1
Chain of Vascular endothelial growth factor receptor 1 (P17948 whole entry): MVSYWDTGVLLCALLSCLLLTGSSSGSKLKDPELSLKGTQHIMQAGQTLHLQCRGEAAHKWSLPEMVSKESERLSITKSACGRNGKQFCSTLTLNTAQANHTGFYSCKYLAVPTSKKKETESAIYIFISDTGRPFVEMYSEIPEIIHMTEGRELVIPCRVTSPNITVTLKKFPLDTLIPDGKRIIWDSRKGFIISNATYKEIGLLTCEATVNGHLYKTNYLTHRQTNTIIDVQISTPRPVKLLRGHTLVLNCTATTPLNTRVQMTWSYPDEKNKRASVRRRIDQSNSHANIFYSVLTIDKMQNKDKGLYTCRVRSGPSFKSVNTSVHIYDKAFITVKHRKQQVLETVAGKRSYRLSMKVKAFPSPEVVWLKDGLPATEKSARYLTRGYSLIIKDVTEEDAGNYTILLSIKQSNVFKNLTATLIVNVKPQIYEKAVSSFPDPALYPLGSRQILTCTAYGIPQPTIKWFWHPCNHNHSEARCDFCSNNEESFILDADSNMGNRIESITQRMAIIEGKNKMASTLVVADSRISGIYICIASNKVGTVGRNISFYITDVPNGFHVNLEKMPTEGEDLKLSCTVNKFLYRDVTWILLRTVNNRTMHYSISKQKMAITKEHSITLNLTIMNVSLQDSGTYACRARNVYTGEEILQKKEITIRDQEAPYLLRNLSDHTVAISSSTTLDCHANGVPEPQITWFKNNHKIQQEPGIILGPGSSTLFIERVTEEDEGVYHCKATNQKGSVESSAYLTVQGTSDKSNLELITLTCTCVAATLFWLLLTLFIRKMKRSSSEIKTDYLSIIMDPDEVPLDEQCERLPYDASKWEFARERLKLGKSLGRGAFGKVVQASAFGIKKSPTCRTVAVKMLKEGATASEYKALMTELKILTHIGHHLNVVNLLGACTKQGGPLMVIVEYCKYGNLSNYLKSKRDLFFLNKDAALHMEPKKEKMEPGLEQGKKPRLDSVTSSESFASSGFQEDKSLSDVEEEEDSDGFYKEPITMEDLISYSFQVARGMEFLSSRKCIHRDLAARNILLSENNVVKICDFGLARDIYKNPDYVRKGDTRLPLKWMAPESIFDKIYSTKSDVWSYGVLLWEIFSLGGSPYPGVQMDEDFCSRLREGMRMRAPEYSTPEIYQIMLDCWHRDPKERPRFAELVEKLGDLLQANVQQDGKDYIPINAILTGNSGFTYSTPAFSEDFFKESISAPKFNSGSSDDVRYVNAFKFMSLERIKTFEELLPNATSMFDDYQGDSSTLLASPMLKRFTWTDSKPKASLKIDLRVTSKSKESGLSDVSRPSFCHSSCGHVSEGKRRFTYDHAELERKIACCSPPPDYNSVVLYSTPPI

[3] = target: Vascular endothelial growth factor receptor 2 (Homo sapiens, UniProt P35968); experiment: Inhibition of recombinant KDR expressed in baculovirus-Sf21 system; procedure, shortened: as §1
Chain of Vascular endothelial growth factor receptor 2 (P35968 whole entry): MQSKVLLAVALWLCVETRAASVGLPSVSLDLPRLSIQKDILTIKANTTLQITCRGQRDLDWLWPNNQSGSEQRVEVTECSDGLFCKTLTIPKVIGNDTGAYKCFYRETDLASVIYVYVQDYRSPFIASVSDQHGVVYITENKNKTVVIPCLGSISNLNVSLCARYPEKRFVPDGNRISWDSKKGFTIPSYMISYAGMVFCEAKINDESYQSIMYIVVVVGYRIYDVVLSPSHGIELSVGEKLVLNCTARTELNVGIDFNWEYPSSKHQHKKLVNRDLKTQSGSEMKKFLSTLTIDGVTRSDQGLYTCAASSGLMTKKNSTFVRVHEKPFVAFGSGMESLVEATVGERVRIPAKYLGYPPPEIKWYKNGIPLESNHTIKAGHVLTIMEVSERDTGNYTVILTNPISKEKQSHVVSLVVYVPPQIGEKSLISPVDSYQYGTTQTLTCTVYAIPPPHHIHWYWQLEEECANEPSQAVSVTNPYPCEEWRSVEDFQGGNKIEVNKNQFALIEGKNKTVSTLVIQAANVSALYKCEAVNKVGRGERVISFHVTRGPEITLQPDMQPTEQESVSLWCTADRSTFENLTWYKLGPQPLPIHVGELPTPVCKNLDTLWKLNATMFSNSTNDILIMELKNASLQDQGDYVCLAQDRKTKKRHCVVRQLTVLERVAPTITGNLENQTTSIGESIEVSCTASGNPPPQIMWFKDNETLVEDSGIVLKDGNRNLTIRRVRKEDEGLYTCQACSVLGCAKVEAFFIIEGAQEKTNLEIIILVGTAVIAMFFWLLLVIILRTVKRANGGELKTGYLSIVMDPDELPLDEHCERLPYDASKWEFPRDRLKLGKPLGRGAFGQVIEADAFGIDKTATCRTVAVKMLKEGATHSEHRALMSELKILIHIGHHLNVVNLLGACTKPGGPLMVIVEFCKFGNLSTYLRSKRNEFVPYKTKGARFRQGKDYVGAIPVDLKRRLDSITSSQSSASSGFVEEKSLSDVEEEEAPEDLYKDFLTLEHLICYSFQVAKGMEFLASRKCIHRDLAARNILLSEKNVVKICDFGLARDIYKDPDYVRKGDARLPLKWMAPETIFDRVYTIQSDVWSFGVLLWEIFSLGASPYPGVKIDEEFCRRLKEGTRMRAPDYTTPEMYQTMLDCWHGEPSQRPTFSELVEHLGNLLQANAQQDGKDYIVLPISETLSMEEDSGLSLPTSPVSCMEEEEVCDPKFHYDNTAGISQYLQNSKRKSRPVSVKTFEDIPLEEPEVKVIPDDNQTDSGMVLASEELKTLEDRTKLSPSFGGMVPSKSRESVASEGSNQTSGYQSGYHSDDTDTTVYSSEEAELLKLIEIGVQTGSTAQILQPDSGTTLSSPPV

[4] = target: T1, Angiopoietin-1 receptor; experiment: Inhibition of human Tie2 autophosphorylation expressed in CHOK1 cells by ELISA; type: cell-based, CHO-K1
Procedure, shortened: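 CHO-K1 cells stably expressing human Tie-2 were seeded at 6×10^4 cells/well and grown 3 days in DMEM/G418/10% FCS. Compound was added in DMEM with 1% FCS for 45 min at 37 °C. Cells were lysed on ice, and lysate was captured on a human Tie-2 ELISA plate (2 h, room temperature). Phospho-Tie-2 was detected with a rabbit antibody, then anti-rabbit HRP and colour reagent; read at OD450.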

[5] = Cmax in mouse at 1 mg/kg, po by cassette dosing assay; type: ADME, organism-based; set-up: dose 1 mg/kg, route oral; conditions: in vivo
[6] = Inhibition of p38
[7] = test system: HUVEC; experiment: Inhibition of growth factor-stimulated proliferation of HUVEC; type: functional, cell-based; conditions: Homo sapiens
[8] = Fraction unbound ligand in mouse; type: ADME, organism-based; conditions: in vivo
[9] = Fraction unbound ligand in rat; type: ADME
[10] = Cmax in mouse at 2 mg/kg by cassette dosing assay; type: ADME, organism-based; set-up: dose 2 mg/kg; conditions: in vivo
[11] = test system: Mus musculus; experiment: AUC in mouse at 2 mg/kg by cassette dosing assay; type: ADME, organism-based, Plasma; set-up: dose 2 mg/kg; conditions: in vivo

T1 sequence (Q02763 whole entry, the tested form may be a part): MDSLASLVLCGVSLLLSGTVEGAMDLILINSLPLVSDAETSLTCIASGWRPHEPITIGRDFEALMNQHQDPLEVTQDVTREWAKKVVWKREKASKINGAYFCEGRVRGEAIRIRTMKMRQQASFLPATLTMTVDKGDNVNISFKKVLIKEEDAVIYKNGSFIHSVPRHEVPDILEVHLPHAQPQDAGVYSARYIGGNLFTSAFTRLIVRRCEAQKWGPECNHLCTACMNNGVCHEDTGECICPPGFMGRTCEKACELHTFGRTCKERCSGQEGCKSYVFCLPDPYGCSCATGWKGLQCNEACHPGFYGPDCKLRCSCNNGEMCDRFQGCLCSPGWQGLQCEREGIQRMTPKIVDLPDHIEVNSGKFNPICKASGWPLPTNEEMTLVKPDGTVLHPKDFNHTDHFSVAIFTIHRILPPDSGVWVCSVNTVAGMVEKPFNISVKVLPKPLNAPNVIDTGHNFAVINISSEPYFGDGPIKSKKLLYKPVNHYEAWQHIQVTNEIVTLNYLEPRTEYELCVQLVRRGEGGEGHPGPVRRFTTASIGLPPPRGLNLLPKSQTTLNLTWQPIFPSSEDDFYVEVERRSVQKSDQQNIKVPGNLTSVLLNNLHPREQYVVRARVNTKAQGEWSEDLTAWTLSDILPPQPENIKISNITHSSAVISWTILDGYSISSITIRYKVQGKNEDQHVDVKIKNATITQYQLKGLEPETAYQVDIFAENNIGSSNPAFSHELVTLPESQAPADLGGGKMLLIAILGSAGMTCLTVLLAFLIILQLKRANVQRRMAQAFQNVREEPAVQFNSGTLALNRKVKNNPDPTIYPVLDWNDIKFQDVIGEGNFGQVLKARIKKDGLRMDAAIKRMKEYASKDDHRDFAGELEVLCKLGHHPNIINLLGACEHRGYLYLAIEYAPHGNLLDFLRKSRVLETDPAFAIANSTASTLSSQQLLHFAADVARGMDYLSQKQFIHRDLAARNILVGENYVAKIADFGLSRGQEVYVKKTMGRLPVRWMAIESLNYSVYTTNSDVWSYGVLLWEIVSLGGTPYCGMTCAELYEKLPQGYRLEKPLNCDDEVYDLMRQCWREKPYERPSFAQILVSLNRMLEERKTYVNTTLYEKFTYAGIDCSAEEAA

SMILES | IC50 [1] [µM] | IC50 [2] [µM] | IC50 [3] [µM] | further results
CC(C)(C)C(=O)Nc1nccc(/C=C/c2c(-c3ccccc3)nc3sccn23)n1 | 41 | 96 | 13 | 
Nc1nccc(/C=C/c2c(-c3ccc(F)cc3)nc3sccn23)n1 | 13 |  |  | 
Nc1nccc(/C=C/c2[nH]cnc2-c2ccccc2)n1 | 8.4 | 68 | 9.8 | IC50 [4]: 0.37 µM
Nc1nccc(/C=C/c2c(-c3ccccc3)ncn2CCN2CCCC2)n1 | 21 | > 100 | 32 | 
Nc1nccc(/C=C/c2c(-c3ccccc3)ncn2CC(=O)O)n1 | 68 |  |  | 
Cn1cnc(/C=C/c2ccnc(N)n2)c1-c1ccccc1 | > 100 | > 100 | 7.8 | 
Cn1c(-c2ccccc2)c(/C=C/c2ccnc(N)n2)c2ccccc21 | 83 |  |  | 
Cn1cnc(-c2ccccc2)c1NC(=O)c1ccnc(N)n1 | > 100 | > 100 | > 100 | 
Nc1nccc(/C=C/c2ccsc2-c2ccccc2)n1 | > 100 | > 100 | > 100 | 
Nc1nccc(/C=C/c2c(-c3ccccc3)nc3sccn23)n1 | 6 | 30 | 7 | Cmax [5]: 290 nM
CC(=O)Nc1nccc(/C=C/c2c(-c3ccccc3)nc3sccn23)n1 | 11 | 100 | 4.5 | 
Nc1ccnc(/C=C/c2c(-c3ccccc3)nc3sccn23)n1 | > 100 | > 100 | > 100 | 
Clc1nccc(/C=C/c2c(-c3ccccc3)nc3sccn23)n1 | 55 | 66 | > 100 | 
C(=C\c1c(-c2ccccc2)nc2sccn12)/c1ccncn1 | 27 | > 100 | 77 | 
Cc1nc2sccn2c1/C=C/c1ccnc(N)n1 | > 100 | > 100 | 70 | 
Cn1cnc(-c2ccccc2)c1C#Cc1ccnc(N)n1 | 6.4 | 36 | 2.9 | 

SMILES | IC50 [1] [µM] | IC50 [2] [µM] | IC50 [3] [µM] | further results
Cn1cnc(-c2ccccc2)c1C(=O)Nc1ccnc(N)n1 | > 100 | > 100 | > 100 | 
Nc1nccc(/C=C/c2c(-c3ccccc3)nc3n2CCS3)n1 | 2.9 | 23 | 3.2 | 
Nc1nccc(/C=C/c2c(-c3ccccc3)nc3ccccn23)n1 | 5.6 | 79 | 13 | 
Cn1cnc(-c2ccccc2)c1Nc1ccnc(N)n1 | > 100 | > 100 | > 100 | 
Cn1cnc(-c2ccccc2)c1NCCc1ccnc(N)n1 | > 100 | > 100 | > 100 | 
Nc1nccc(/C=C/c2[nH]ncc2-c2ccccc2)n1 | 64 | > 100 | > 100 | 
Nc1nccc(/C=C/c2c(Cl)nc3sccn23)n1 | > 100 | > 100 | 31 | 
C(=C\c1c(-c2ccccc2)nc2sccn12)/c1ccnc(Nc2ccccc2)n1 | 68 | > 100 | > 100 | 
Nc1nccc(/C=C/c2sccc2-c2ccccc2)n1 | > 100 | > 100 | > 100 | 
Cn1cnc(-c2ccccc2)c1CNc1ccnc(N)n1 | > 100 | > 100 | > 100 | 
Nc1cc(/C=C/c2c(-c3ccccc3)nc3sccn23)ncn1 | 5.2 | > 100 | 35 | 
Cn1cnc(-c2ccccc2)c1/C=C/c1ccnc(N)n1 | 3.8 | 34 | 3.2 | IC50 [4]: 0.34 µM; IC50 [6]: 12 µM; IC50 [7]: > 10 µM; fraction unbound [8]: 0.125; fraction unbound [9]: 0.099; Cmax [10]: 460 nM; AUC [11]: 0.58 µM·h
CNc1nccc(/C=C/c2c(-c3ccccc3)nc3sccn23)n1 | 14 | 84 | 17 | 
Nc1nccc(/C=C/c2c(-c3ccccc3)ncn2Cc2ccccc2)n1 | 2.8 | 31 | 7 | 
CC(Nc1nccc(/C=C/c2c(-c3ccccc3)nc3sccn23)n1)c1ccccc1 (centres undefined) | > 100 | > 100 | > 100 | 
Cn1cnc(-c2ccccc2)c1C1CC1c1ccnc(N)n1 (centres undefined) | > 100 | > 100 | > 100 | 
